Experiment [1] is described as follows: inhibitors of TNFa-induced NFkB p65 translocation, primary screen, imaging, HUVEC, MLSMR starter and 10KST1 sets (AID 438;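 active = inhibition above 20% together with a positive visual image hit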;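 also: compound added about 3h40 before a 20 min TNFalpha stimulation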;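 as to inhibition: signal is the nuclear over cytoplasmic p65 intensity ratio per well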). The note with it: HUVEC TNFa-induced p65 nuclear translocation; cell count: measured here: nuclei count (cytotoxicity indicator), at 2.08 µM; inhibition: at 2 µM, stronger effect = higher value, 0% TNFa-plus-vehicle, 100% no-TNFa wells.
A short description of experiment [2]: inhibitors of E-selectin induction by TNFa, primary screen, imaging, HUVEC, immunofluorescence, MLSMR starter and 10KST1 sets (AID 487;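 active = visually confirmed hit in the image check and inhibition above 20%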;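 as to inhibition: signal is fraction of cell area covered by stained E-selectin grains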;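 as to nuclei count: 100% = median nuclei count of all wells on the same plate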). As to conditions: HUVEC TNFalpha-induced E-selectin immunofluorescence imaging, at 2 µM; inhibition: stronger effect = higher value; nuclei count: measured here: cell number, toxicity.
Experiment [3] can be described thus: DUSP6 inhibitors restoring Erk phosphorylation by chemical complementation, primary imaging in DUSP6-transfected HeLa (AID 609;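 active = compounds giving at least 50% inhibition in the cell-based MKP-3 phosphatase rescue imaging test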;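 as to inhibition: phospho-Erk level distribution per well compared with pooled transfected vehicle control wells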). The note with it: HeLa MKP-3 transfected, phospho-Erk imaging KS statistic, at 10 µM, cells stimulated with TPA for 15 min.
Experiment [4] addresses Dual specificity protein phosphatase 6 (Homo sapiens) (UniProt Q16828). The description is as above. As to conditions: HeLa MKP-3 transfected, phospho-Erk imaging KS statistic; at 10 µM; stronger effect = higher value; cells stimulated with TPA for 15 min.
Experiment [5] deals with Voltage-gated potassium channel subunit beta-2 (Rattus norvegicus) (UniProt P62483). In words: KvBeta enzyme negative modulators, primary screen, biochemical, NADPH fluorescence (AID 622;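 active = fluorescence slope higher than the sample average by over 3 SD, cut at about -0.22 in these data, passing the limit was not always enough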;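 also: slope of raw intensity against log time taken from 70 to 1610 s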). The note with it: recombinant KvBeta, 4-cyanobenzaldehyde reduction, at 10 µM, stronger effect = higher value.
Experiment [6] shares this target. In words: KvBeta positive modulators, primary screen, biochemical, NADPH fluorescence (AID 623;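 active = NADPH fluorescence slope more negative than the mean of all samples by about 3 SD, 99.7% confidence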;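 also: fluorescence intensity change per second fitted from 20 to 320 s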). The note with it: Recombinant KvBeta, NADPH fluorescence decrease slope, 10 min; at 10 µM; stronger effect = lower value.
Experiment [7] has as its target Muscarinic acetylcholine receptor M4 (Homo sapiens) (UniProt P08173). Nature of the experiment: compounds altering M4/GIRK thallium flux, either direction, primary screen, M4 allosteric agonist project, cell-based, HEK293 M4/GIRK, BTC-AM (AID 625;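 active = fluorescence slope after compound addition differing from the mean of all tested samples at 99.7% confidence, mostly higher but some lower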;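 also: thallium influx through GIRK channels coupled to M4 in HEK293 cells with BTC-AM dye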). The note with it: at 10 µM, actives lie on both sides. The essentials: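 Material: M4/GIRK1/GIRK2 stable HEK293 cell line. Medium: pH 7.3 thallium assay buffer. Dosing: single compound concentration, 10 µM final. Schedule: 1 h dye loading, 2 min kinetic read. Measured by: kinetic fluorescence with BTC-AM dye. Read-out: post-addition slope, 15–24 s, of baseline-normalized fluorescence. Benchmarks: carbachol and DMSO controls.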

Experiment [8] can be described thus: inhibitors of larval lipid processing in zebrafish, primary screen, whole organism, PED6 fluorescence, gall bladder and intestine (AID 686).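 Also: larvae 5 to 7 days old with five fish per well; signal comes from phospholipase A2 cleavage of quenched PED6 carried via bile; overnight exposure to compound and PED6 before scoring.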 The note with it: Zebrafish larvae PED6 lipid processing, fluorescence scoring; screened at 20 µM (by protocol). An outline of the steps: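 System: live zebrafish larvae aged 5-7 days, whole organism; measure: graded gall bladder and intestinal fluorescence inhibition per well; incubation: overnight exposure; reagent: ingested quenched lipid PED6 at 100 nM; signal: By-eye fluorescence microscopy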

A short description of experiment [9]: inhibitors of Chlamydomonas gravitaxis, primary screen, whole organism, Chlamydomonas reinhardtii, WT vs cilia-less mutant, absorbance, 96-well (AID 463189;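 active = inhibition at or above 50% relative to wild type and mutant plate controls; inactive = inhibition below 50%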;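 also: 0% = wild type cc124 cells in DMSO and 100% = ciliumless bld1 mutant cells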). As to conditions: OD600 absorbance, 2 days, at 10 µM, stronger effect = higher value.
Where [10] appears, read: measured here: cell density z-score.
Where [11] appears, read: measured here: nuclear c-Myc green intensity z-score.
[12] abbreviates: measured here: nuclear pErk red intensity z-score, stronger effect = higher value.

Active and inactive are the calls of the source.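 The calls were made as follows, unless noted: active = a full or partial loss of lipid-probe fluorescence in the fish gall bladder, intestine or both, judged by eye; inactive = no fluorescence loss, or compound toxic to the fish.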

Chain of Voltage-gated potassium channel subunit beta-2 (Rattus norvegicus) (P62483 whole entry, looked up): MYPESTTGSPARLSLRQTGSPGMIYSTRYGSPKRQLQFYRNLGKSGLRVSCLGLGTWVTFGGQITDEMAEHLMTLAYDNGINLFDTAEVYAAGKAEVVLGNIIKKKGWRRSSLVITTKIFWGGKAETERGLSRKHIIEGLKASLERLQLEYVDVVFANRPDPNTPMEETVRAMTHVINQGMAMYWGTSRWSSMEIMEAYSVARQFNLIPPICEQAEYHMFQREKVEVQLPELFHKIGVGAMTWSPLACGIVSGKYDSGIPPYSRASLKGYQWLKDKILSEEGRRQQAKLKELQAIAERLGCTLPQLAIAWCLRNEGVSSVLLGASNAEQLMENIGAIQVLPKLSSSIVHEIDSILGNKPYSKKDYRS
Chain of Muscarinic acetylcholine receptor M4 (Homo sapiens) (P08173 whole entry, looked up): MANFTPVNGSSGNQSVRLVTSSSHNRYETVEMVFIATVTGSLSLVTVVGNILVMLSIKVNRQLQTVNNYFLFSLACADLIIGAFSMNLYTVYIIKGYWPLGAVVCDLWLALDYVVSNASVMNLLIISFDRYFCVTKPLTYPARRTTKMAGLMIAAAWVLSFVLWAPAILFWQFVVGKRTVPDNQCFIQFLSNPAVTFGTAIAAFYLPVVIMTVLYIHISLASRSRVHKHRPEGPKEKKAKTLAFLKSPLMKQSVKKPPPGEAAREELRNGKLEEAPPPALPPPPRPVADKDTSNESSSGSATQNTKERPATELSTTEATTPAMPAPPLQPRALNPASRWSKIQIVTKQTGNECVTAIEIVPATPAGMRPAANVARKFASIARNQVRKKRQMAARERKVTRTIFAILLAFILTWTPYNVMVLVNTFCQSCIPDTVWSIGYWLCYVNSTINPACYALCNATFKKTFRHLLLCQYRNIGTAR
Chain of Dual specificity protein phosphatase 6 (Homo sapiens) (Q16828 whole entry, looked up): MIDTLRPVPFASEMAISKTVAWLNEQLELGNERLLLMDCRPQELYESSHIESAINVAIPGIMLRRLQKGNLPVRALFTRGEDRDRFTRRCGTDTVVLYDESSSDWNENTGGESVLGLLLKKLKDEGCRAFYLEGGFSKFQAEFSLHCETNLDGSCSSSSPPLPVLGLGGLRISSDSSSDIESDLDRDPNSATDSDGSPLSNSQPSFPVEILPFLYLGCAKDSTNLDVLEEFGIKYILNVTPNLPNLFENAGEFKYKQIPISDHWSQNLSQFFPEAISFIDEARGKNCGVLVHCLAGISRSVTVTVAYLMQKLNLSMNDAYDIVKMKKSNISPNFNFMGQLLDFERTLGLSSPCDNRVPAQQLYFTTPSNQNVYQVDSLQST

Consider `Cc1c(O)c(CN2CCCC2)cc2c1oc(=O)c1ccccc12`, for which the cell count in experiment [1] was found to be 602. Moreover, the inhibition in experiment [1] was 3.3% (inactive); in experiment [2], 92.9% (active); in experiment [4], -8.95% (inactive); in experiment [9], 17.4% (inactive). The molecule further returned a nuclei count in experiment [2] of 77.2%. The z-score is 0.99 in [3] (setting [10]), 0.189 in experiment [3] (setting [11]) and -0.00827 in experiment [3] (setting [12]). For the same molecule, the fluorescence slope in experiment [5] was -0.44 (inactive); in experiment [7], 0.00331 (inactive). In addition, the NADPH fluorescence slope in experiment [6] is -2.9e-05 (inactive). Besides, the result in [8] was inactive.

With `CCOC(=O)C(C)c1nc2ccccc2[nH]c1=O` (centres undefined), the cell count in [1] was 579. Besides, the inhibition in experiment [1] was -6.6% (inactive); in [2], -30.5% (inactive); in experiment [4], 1.9e-07% (inactive); in experiment [9], 12.9% (inactive). In [2], this molecule displayed a nuclei count of 164%. Moreover, the figures for the z-score in experiment [3] (setting [10]), in experiment [3] (setting [11]) and in experiment [3] (setting [12]) were -0.098, 0.564 and 0.462, respectively. Also, the fluorescence slope in [5] was -0.397 (inactive); in experiment [7], 0.00575 (inactive). In addition, the NADPH fluorescence slope in experiment [6] was -6.3e-05 (inactive). In [8], the molecule was classed as inactive.

`CCOC(=O)C(C)Sc1nc(-c2cccs2)ccc1C#N` (centres undefined): the cell count in [1] worked out at 657. For the same molecule, the inhibition in experiment [1] is 0.6% (inactive); in experiment [2], 29.6% (inactive); in experiment [4] it was -7.86% (inactive); in experiment [9], 4.31% (inactive). The molecule further registered a nuclei count in [2] of 189%. Also, the z-score was -1.44 in experiment [3] (setting [10]), 0.836 in [3] (setting [11]) and 0.563 in experiment [3] (setting [12]). Also, the fluorescence slope was -0.427 (inactive) in [5] and 0.00531 (inactive) in [7]. For the same molecule, the NADPH fluorescence slope in experiment [6] was -5.7e-05 (inactive). The call in experiment [8] was inactive.

For the molecule `COC(=O)c1cc(Br)c(=O)n(Cc2ccco2)c1`, the cell count in experiment [1] came out at 518. The inhibition in experiment [1] is -0.8% (inactive); in [2], 34.7% (inactive); in experiment [4], 1.9e-07% (inactive); in [9], -6.69% (inactive). Moreover, in experiment [2], the nuclei count amounted to 159%. Besides, the z-score in experiment [3] (setting [10]) was -0.341; in experiment [3] (setting [11]) it was 0.91; in experiment [3] (setting [12]), -1.02. Also, the results for the fluorescence slope in experiment [5] and in experiment [7] were -0.411 (inactive) and 0.00519 (inactive), respectively. In [6], the NADPH fluorescence slope was -3.2e-05 (inactive). In addition, the outcome in experiment [8] was inactive.

As to `CCN(CC)CCN1C(=O)C(O)=C(C(C)=O)C1c1ccc(OC)c(OC)c1` (centres undefined), the cell count in [1] stood at 466. In addition, the inhibition in experiment [1] is 0.4% (inactive); in [2], -202% (inactive); in [4], -5.62% (inactive); in experiment [9] it was 2.41% (inactive). The same molecule came in with a nuclei count in experiment [2] of 182%. Moreover, the z-score was 0.172 in experiment [3] (setting [10]), -0.258 in [3] (setting [11]) and 1.22 in experiment [3] (setting [12]). In addition, the fluorescence slope is -0.445 (inactive) in [5] and 0.00464 (inactive) in [7]. For the same molecule, the NADPH fluorescence slope in experiment [6] was -4.1e-05 (inactive). Besides, in experiment [8], the outcome was inactive.

As for `COC(=O)C(NC(=O)c1ccco1)(Nc1ccc(Br)cn1)C(F)(F)F` (centres undefined), in [1], the cell count came out at 717. The inhibition in [1] is -8.8% (inactive); in [2], 13.2% (inactive); in experiment [4], -5.81% (inactive); in experiment [9] it was 4.54% (inactive). The molecule further returned a nuclei count in experiment [2] of 147%. Besides, the z-score in [3] (setting [10]) is -0.772; in [3] (setting [11]) it was -0.373; in [3] (setting [12]) it was 1.11. Also, the figures for the fluorescence slope in [5] and in experiment [7] were -0.457 (inactive) and 0.00446 (inactive), respectively. Moreover, the NADPH fluorescence slope in [6] is -6.6e-05 (inactive). In addition, the molecule was called inactive in [8].

For the molecule `CN(CCCCCNC(=O)/C=N/O)Cc1ccccc1`, in experiment [1], the cell count stood at 661. The inhibition in [1] is -11.4% (inactive); in experiment [2], -47.5% (inactive); in experiment [4], 5.35% (inactive); in experiment [9] it was 27.9% (inactive). Also, in experiment [2], the nuclei count was determined as 99.4%. The values for the z-score in experiment [3] (setting [10]), in experiment [3] (setting [11]) and in [3] (setting [12]) were -0.0258, 0.279 and -0.452, respectively. The fluorescence slope in experiment [5] was -0.537 (inactive); in experiment [7] it was 0.00725 (inactive). The NADPH fluorescence slope in experiment [6] was -6.5e-05 (inactive). Besides, the outcome in experiment [8] was inactive.

As for `CSc1nc2[nH]c3c(c2c2nnnn12)CCCC3`, the cell count in [1] was 571. The inhibition was -2.3% (inactive) in [1], -139% (inactive) in experiment [2], 13.4% (inactive) in experiment [4] and 79.4% (active) in experiment [9]. Also, the nuclei count in experiment [2] was determined as 145%. The values for the z-score in experiment [3] (setting [10]), in experiment [3] (setting [11]) and in experiment [3] (setting [12]) were 0.625, 0.274 and -0.282, respectively. In addition, the figures for the fluorescence slope in [5] and in experiment [7] were -0.341 (inactive) and 0.00402 (inactive), respectively. Besides, the NADPH fluorescence slope in experiment [6] is 0.000139 (inactive). For the same molecule, the call in experiment [8] was inactive.

Regarding `CC1(C)Cc2[nH]c(=O)c(C#N)cc2CS1`, the cell count in experiment [1] amounted to 595. The inhibition was -11.1% (inactive) in [1], -93.7% (inactive) in experiment [2], -0.233% (inactive) in experiment [4] and 3.23% (inactive) in experiment [9]. This molecule returned a nuclei count in experiment [2] of 149%. Also, the z-score was 0.698 in experiment [3] (setting [10]), -0.413 in experiment [3] (setting [11]) and 1.37 in [3] (setting [12]). Also, the fluorescence slope is -0.435 (inactive) in experiment [5] and 0.00467 (inactive) in [7]. The NADPH fluorescence slope in experiment [6] was -0.000124 (inactive). Also, in experiment [8], the molecule was called inactive.

Regarding `O=c1c2ccccc2ncn1Cc1ccco1`, the cell count in experiment [1] is 682. For the same molecule, the inhibition was -8.5% (inactive) in experiment [1], -74.2% (inactive) in experiment [2], -15.1% (inactive) in [4] and 14.3% (inactive) in experiment [9]. Moreover, in [2], the nuclei count stood at 138%. Further, the figures for the z-score in experiment [3] (setting [10]), in experiment [3] (setting [11]) and in experiment [3] (setting [12]) were -0.419, -1.56 and 0.938, respectively. In addition, the fluorescence slope was -0.449 (inactive) in experiment [5] and 0.00462 (inactive) in [7]. Moreover, in experiment [6], the NADPH fluorescence slope was -3.2e-05 (inactive). The result in experiment [8] was inactive.

Consider `CCCCOC(=O)CCc1nc2ccccc2[nH]1`, for which the cell count in experiment [1] was 716. Also, the inhibition in [1] is -2.4% (inactive); in [2], -50.5% (inactive); in [4], -3.97% (inactive); in experiment [9], 8.4% (inactive). For the same molecule, the nuclei count in [2] stood at 195%. In addition, the z-score in experiment [3] (setting [10]) is -0.361; in experiment [3] (setting [11]) it was 0.108; in experiment [3] (setting [12]) it was 1.13. The figures for the fluorescence slope in [5] and in [7] were -0.484 (inactive) and 0.00514 (inactive), respectively. For the same molecule, the NADPH fluorescence slope in [6] was -5.5e-05 (inactive). Moreover, the molecule was classed as inactive in [8].

As to `O=c1c2c3c(sc2n2cnnc2n1C1CCCCC1)CCC3`, in experiment [1], the cell count stood at 363. In addition, the inhibition is -3.6% (inactive) in experiment [1], -2% (inactive) in [2], -2.59% (inactive) in experiment [4] and 33.2% (inactive) in [9]. For the same molecule, the nuclei count in [2] was 172%. Besides, the figures for the z-score in experiment [3] (setting [10]), in [3] (setting [11]) and in [3] (setting [12]) were -0.995, -0.714 and 0.683, respectively. Moreover, the fluorescence slope was -0.434 (inactive) in experiment [5] and 0.00453 (inactive) in experiment [7]. In experiment [6], the NADPH fluorescence slope is -0.000131 (inactive). Also, the result in experiment [8] was inactive.

In the case of `C=CCN(CC=C)c1nc2ccccc2nc1C(C#N)C(=O)OC(C)C` (centres undefined), the cell count in [1] came to 639. Moreover, the inhibition was -6.1% (inactive) in experiment [1], -48.1% (inactive) in experiment [2], -13.3% (inactive) in experiment [4] and 7.18% (inactive) in experiment [9]. This molecule had a nuclei count in experiment [2] of 173%. Besides, the figures for the z-score in experiment [3] (setting [10]), in experiment [3] (setting [11]) and in experiment [3] (setting [12]) were -0.0253, -0.36 and 0.934, respectively. Further, the figures for the fluorescence slope in [5] and in experiment [7] were -0.467 (inactive) and 0.00206 (inactive), respectively. The NADPH fluorescence slope in experiment [6] is -4.8e-05 (inactive). The call in experiment [8] was inactive.

The inhibition is the relative decrease from the control value, in per cent.

Source of the values: PubChem BioAssay.
